Assay outcomes deposited in PubChem by several laboratories.
UBC13 inh = UBC13 polyubiquitin chain formation inhibitors, primary screen, biochemical, TR-FRET, uHTS. Ubiquitin-conjugating enzyme E2 N (Homo sapiens), P61088. inhibition, % at 20 µM. 0.47% of 330,000 active. AID 485273, 2010; in the data active = inhibition above about 45%, passing the limit was not always enough; inconclusive = no clear call, values can overlap the other calls
Target sequence (P61088 whole entry, looked up): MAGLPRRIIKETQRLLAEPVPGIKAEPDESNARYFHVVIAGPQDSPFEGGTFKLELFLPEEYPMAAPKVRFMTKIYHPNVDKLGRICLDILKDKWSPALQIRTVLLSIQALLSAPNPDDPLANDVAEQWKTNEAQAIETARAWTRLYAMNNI
PfGluPho inh = PfG6PD enzyme inhibitors, primary screen, biochemical, fluorescence intensity, uHTS. inhibition, % at 20 µM. 0.78% of 350,000 active. PfGluPho enzyme, NADPH resazurin-diaphorase fluorescence;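 active = inhibition reaching at least a set limit at 20 µM in the primary screen, cut at about 59% in these data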;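 also: 0% = DMSO wells with substrate and 100% = DMSO wells lacking glucose-6-phosphate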
ZTA DNA inh = ZTA (EBV) inhibition in EBNA-1 counter-screen | ZTA-DNA binding, fluorescence polarization | inhibition, % at 11 µM | 0.15% of 320,000 active | AID 2234; in the data active = inhibition above about 33%
Target sequence (P03206 whole entry, looked up): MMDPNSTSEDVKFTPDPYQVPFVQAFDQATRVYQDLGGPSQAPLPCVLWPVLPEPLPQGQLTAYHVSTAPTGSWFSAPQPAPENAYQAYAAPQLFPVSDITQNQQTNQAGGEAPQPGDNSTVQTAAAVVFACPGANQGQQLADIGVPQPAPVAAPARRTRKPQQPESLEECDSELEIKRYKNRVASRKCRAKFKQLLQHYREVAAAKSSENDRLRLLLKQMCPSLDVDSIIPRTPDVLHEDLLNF
M18AAP inhibitor = PfM18AAP inhibitors, malaria aminopeptidase, primary screen, biochemical, QFRET, recombinant enzyme | H-Glu-NHMec fluorogenic cleavage | inhibition, % at 7.35 µM | 1.2% of 290,000 active | AID 1822, 2009;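 active = inhibition above the campaign mean inhibition over all tested compounds plus 3 SD, cut at about 28% in these data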;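 also: 0% = plate median of test compound wells and 100% = 2 mM ZnCl2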
EBNA-1 inhibitor = EBNA-1 DNA-binding inhibitors, primary screen, biochemical, fluorescence polarization; 0.34% of 300,000 active; AID 1950, 2009; inhibition, % at 14.8 µM; in the data active = inhibition above about 28%
Apaf1 inhib = inhibitors of human Apaf-1 apoptosome, primary screen, biochemical, DEVD-Rh110 fluorescence, uHTS; inhibition, % at 20 µM; reconstituted apoptosome caspase-3 activity; AID 489030, 2010; 0.71% of 330,000 active; Apoptotic protease-activating factor 1 (Homo sapiens), O14727; active = inhibition of at least 40% at 20 µM;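 also: plate controls were DMSO wells for no effect and DEVD-CHO caspase inhibitor wells for full effect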
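Material: reconstituted apoptosome with Apaf-1, cytochrome c, caspase-9, procaspase-3, dATP / Buffer or medium: pH 7.5 Hepes buffer with CHAPS, BSA, DTT / Also added: cytochrome c with DEVD-Rh110 / Schedule: compound with Apaf-1, dATP, procaspase-3 30 min, then 50 min reaction, room temperature / Technique: rhodamine 110 fluorescence at Ex 480/Em 540 nm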
Casp3 UBC13 ctr = CASP3 inhibitor validation, counterassay for project on UBE2N polyubiquitination blockers, biochemical, one dose. shares compounds with UBC13 inh. Recombinant caspase-3, Caspase-Glo 3/7 luminescence, 60 min. inhibition, % at 20 µM. 4% of 1,400 active;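 active = mean inhibition across replicates above about 26%, limit read from the data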;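 also: plate controls were DMSO with caspase-3 for no effect and DMSO wells lacking enzyme for full effect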
Target sequence (P42574 whole entry, looked up): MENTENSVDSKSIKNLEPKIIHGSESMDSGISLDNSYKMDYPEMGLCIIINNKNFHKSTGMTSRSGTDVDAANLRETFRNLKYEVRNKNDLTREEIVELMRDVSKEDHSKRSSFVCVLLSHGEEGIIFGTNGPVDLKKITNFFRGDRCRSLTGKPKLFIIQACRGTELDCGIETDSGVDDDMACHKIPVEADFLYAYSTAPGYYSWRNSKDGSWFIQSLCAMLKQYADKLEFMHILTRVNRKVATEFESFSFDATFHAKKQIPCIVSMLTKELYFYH
UBC13 conf = UBC13 polyubiquitination inhibitors, single-point retest, confirmation, biochemical, TR-FRET, single concentration; inhibition, % at 10 µM; shares compounds with UBC13 inh; 68% of 1,400 active; in the data active = inhibition above about 45%; inconclusive = no clear call, values can overlap the other calls
An asterisk follows results filed as active; ? = inconclusive; . = not tested or not shown. Rows were chosen to be rich in hits. Some 2.9% of all compounds tested hit in one or more screens of this group.

SMILES | UBC13 inh | PfGluPho inh | ZTA DNA inh | M18AAP inhibitor | EBNA-1 inhibitor | Apaf1 inhib | Casp3 UBC13 ctr | UBC13 conf
C=C(C)CNC(=S)N=Nc1c(O)[nH]c2ccc([N+](=O)[O-])cc12 | 49* | 13 | -2 | 10 | -2 | -11 | 1 | 47*
CCCN1CCN(C(=O)C2CCN(c3ncnc4c3nc3n4CCCCC3)CC2)CC1 | 77* | -11 | -1 | 0 | -10 | -8 | -1 | 94*
O=C(NCCCN1CCCCC1)C1CCN(c2ncnc3c2nc2n3CCCCC2)CC1 | 73* | -13 | -21 | 0 | -1 | 4 | -1 | 86*
CN1C2CCC1/C(=C\c1ccc(F)cc1)C(=O)/C2=C/c1ccc(F)cc1 | -4 | 4 | 11 | -3 | 0 | 13 | . | .
O=C1CSc2ccc(S(=O)(=O)N3CCN(c4ccccc4F)CC3)cc2N1 | -11 | 1 | -1 | -1 | -1 | 24 | . | .
CCCOc1ccc(C(=O)NNC(=S)NC(C)=O)cc1 | 75* | 4 | 6 | 22 | -3 | 13 | 2 | 95*
Cc1ccc2cc(C)c(Sc3nnnn3-c3ccccc3)nc2c1 | . | 9 | 19 | -7 | 6 | . | . | .
O=C(Nc1ccccc1)Nc1cccc(Cl)c1 | 2 | 16 | -10 | 12 | -17 | 4 | . | .
CCCc1nccn1S(=O)(=O)c1cc(OC)ccc1OC | 2 | -12 | 2 | 6 | -4 | -2 | . | .
S=C(c1ccc(-c2ccc(Cl)c(Cl)c2)o1)N1CCOCC1 | -14 | 32 | 10 | 1 | 12 | 1 | . | .
Oc1ccc(CN2CCN(Cc3ccccc3)CC2)c2cccnc12 | 66* | -23 | 0 | 0 | -22 | 8 | 0 | 103*
NC(=S)N=Nc1c(O)[nH]c2cc(F)c(F)cc12 | 82* | -1 | 13 | -5 | 4 | -6 | -1 | 99*
CCC(C(=O)NC1CCCC1)N(C(=O)c1snc(C(N)=O)c1N)c1ccc(OC)cc1 (stereo unspecified) | 52* | -8 | 15 | -8 | 6 | 6 | -1 | 62*
CCNC(=O)c1ccccc1NC(=O)c1cccc(S(=O)(=O)N2CCC(C)CC2)c1 | 67* | 11 | 3 | -6 | -5 | 5 | -2 | 75*
COc1ccc(-c2nn(-c3ccccc3)cc2/C=N/N=C(N)N)cc1OC | 51* | 2 | 10 | -1 | -7 | 30 | -5 | 67*
CC(=O)OCCCNc1cc(Sc2ccc(C)cc2)c2nonc2c1[N+](=O)[O-] | -14 | 17 | 5 | -7 | -22 | 19 | . | .
NC(=O)c1c(NC(=O)C(=O)NCCCN2CCOCC2)sc2c1CCCC2 | 52* | 8 | 10 | 1 | 12 | 2 | 0 | 73*
CCOc1cccc2sc(N(CCCN(C)C)C(=O)c3ccc(S(=O)(=O)N(CC)Cc4ccccc4)cc3)nc12 | 51* | -6 | -5 | -3 | 5 | 67* | -4 | 93*
O=C(COc1cccc2ccccc12)N/N=C/c1ccc(Sc2nc3ccccc3s2)o1 | -12 | 27 | 1 | 8 | 2 | 23 | . | .
CNc1ccc(S(=O)(=O)NCC(=O)OCC(=O)Nc2cccc(Cl)c2Cl)cc1[N+](=O)[O-] | -20 | -1 | 2 | 7 | -5 | 13 | . | .
O=C(Nc1ccc(F)c(Cl)c1)C1CCN(c2ncnc3c2nc2n3CCCCC2)CC1 | 74* | 1 | -11 | 2 | 4 | -4 | 6 | 75*
CCCCC(=O)N1C/C=C\C(c2ccc(OC)cc2)N(Cc2ccc(F)cc2)C(=O)C1 (stereo unspecified) | 2 | -6 | -4 | . | 8 | 3 | . | .
Cc1c(CCOC(=O)CC23CC4CC(CC(C)(C4)C2)C3)sc[n+]1CC(=O)c1ccccc1 | 63* | -8 | 5 | -1 | -2 | 25 | 4 | 52*
Cn1ncc2c(Nc3ccc([N+](=O)[O-])cc3)nc(Cl)nc21 | . | -5 | . | -4 | . | . | . | .
COc1c(C(=O)Nc2nnc(C3CC3)s2)csc1Cl | 0 | 12 | 14 | 2 | 0 | 0 | . | .
SMILES | UBC13 inh | PfGluPho inh | ZTA DNA inh | M18AAP inhibitor | EBNA-1 inhibitor | Apaf1 inhib | Casp3 UBC13 ctr | UBC13 conf
CC(OC(=O)c1ccc2c(=O)n3c(nc2c1)CCCCC3)C(=O)Nc1ccc(F)cc1Cl (stereo unspecified) | 12 | -10 | 10 | -5 | 3 | -9 | . | .
O=C(CN1C(=O)NC(c2ccccc2)(c2ccccc2)C1=O)Nc1ccc(N2CCOCC2)cc1 | 6 | 15 | . | . | . | 6 | . | .
O=C(NCCCN1CCN(c2ccccc2)CC1)C1CCCN(c2ncnc3c2nc2n3CCCCC2)C1 (stereo unspecified) | 80* | -1 | -5 | 1 | -6 | -1 | -5 | 101*
CCOC(=O)c1c(C)oc2ccc(OC(=O)c3cccs3)cc12 | 13 | 8 | -7 | -3 | -4 | 4 | . | .
CCC(=O)NC(=S)NNC(=O)c1ccc(OC)cc1 | 81* | 23 | 8 | 4 | 14 | -7 | -2 | 86*
O=C1c2cccc3cccc(c23)C(=O)N1/N=C/c1ccc(O)cc1O | -17 | -5 | 5 | 9 | 5 | 3 | . | .
O=C(NCCOc1ccccc1F)C1CC(=O)N(Cc2ccccc2)C1 (stereo unspecified) | 13 | -12 | . | . | . | -4 | . | .
CCOC(=O)CSc1nc(C(C)(C)C)cc(C(F)(F)F)c1C#N | 47* | 1 | 2 | -9 | 1 | 12 | 1 | 33
COc1ccc(-c2cc(C3CCN(c4cc(Cl)nc(N)n4)CC3)[nH]n2)cc1 | 46* | 18 | 27 | -4 | 1 | 30 | 0 | 46*
Cc1cc([N+](=O)[O-])nn1CCCC(=O)Nc1c(C)n(C)n(-c2ccccc2)c1=O | 5 | -4 | -4 | 6 | 0 | -17 | . | .
C=CCOc1c(Br)cc(CNc2ccc(NC(=O)CCC)cc2)cc1OCC | 2 | 13 | -13 | -6 | 1 | 13 | . | .
O=c1cc(-c2ccc(O)c(O)c2)oc2cc(O[C@@H]3O[C@H](CO)[C@@H](O)[C@H](O)[C@H]3O)cc(O)c12 | 27 | 15 | . | . | . | 7 | . | .
Cc1cc(C)c2sc(N(CCCN(C)C)C(=O)c3ccc(S(=O)(=O)N(C)Cc4ccccc4)cc3)nc2c1 | 96* | 3 | -10 | . | -10 | 37 | 2 | 115*
